Measurements reported in paper PMC4876142 (Pharmacology Research & Perspectives, 2016).
“Also recorded” adds a separate entry of the source.

Legend:
guinea pig ileum = details: ref Fujimoto et al. 2006; cited from earlier work
TRPM8 = assay: Ca2+ measurement in HEK293 cells transfected with TRPM8; type: cell-based, human; details: 100 μmol/L Dic; Men 100 μmol/L
mouse = details: ref Tajino et al. 2007; cited from earlier work
human TRPM3-S = assay: Whole-cell patch clamp, constitutive spontaneous currents in HEK-TRPM3-S cells; type: cell-based; details: 10 and 30 μmol/L Dic; absence of PregS
[1] = tested on: wild-type control HEK293 cells; assay: Whole-cell patch clamp in wild-type control HEK293 cells; type: cell-based, human; details: 10 and 30 μmol/L Dic; cells without TRPM3s
Summary of the method: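 Untransfected HEK293 cells, whole-cell mode, 2.5–5 MΩ electrodes, 25 ± 1°C. Pipette (mmol/L): Cs-aspartate 110, CsCl 30, MgCl2 1, HEPES 10, EGTA 1, Na2ATP 2, pH 7.2. HEPES-buffered bath at pH 7.4 with 2.2 CaCl2. Ramps from −110 to +90 mV (400 msec) every 10 sec from −10 mV holding. Junction potential corrected, leak uncorrected. Test compound at 10 and 30 μmol/L.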

TRPM2 = TRPM2 (Homo sapiens, UniProt O94759); assay: Ca2+ measurement in HEK293 cells transfected with TRPM2; type: cell-based
human TRPM3-3 = human TRPM3-3 (Homo sapiens, UniProt Q9HCF6); type: cell-based; details: 100 μmol/L Dic applied during sustained response; Nif 30 μmol/L
[2] = tested on: human TRPM3s (TRPM3_1325, TRPM3-3, TRPM3-9); assay: Whole-cell patch clamp in HEK-TRPM3s cells; type: cell-based
human COX-1 / COX-2 = details: times potent for COX-1; ref Jett et al. 1999; cited from earlier work
TRPV4 = TRPV4 (Homo sapiens, UniProt Q9HBA0); assay: Ca2+ measurement in HEK293 cells transfected with TRPV4; type: cell-based
TRPC5 = details: read-out: IC50 for TRPC5; ref Jiang et al. 2012; cited from earlier work
human TRPM3 isoforms = human TRPM3 isoforms (Homo sapiens, UniProt Q9HCF6); type: cell-based; details: concentration-dependent
TRPC6-like channel = details: 500 μmol/L; without affecting channel conductance; ref Ilatovskaya et al. 2011; cited from earlier work
[3] = target: endogenous TRPM3 in nIMR-32 cells (Homo sapiens, UniProt Q9HCF6); assay: Ca2+ measurement in differentiated neuronal IMR-32; type: cell-based; details: 30 μmol/L; some nIMR-32 cells, not non-neuronal IMR-32 cells
mouse TRPM3α2 (mTRPM3α2) = details: read-out: IC50 against mTRPM3α2; ref Klose et al. 2011; cited from earlier work

Chain of human TRPM3 isoforms (Q9HCF6 whole entry, canonical isoform): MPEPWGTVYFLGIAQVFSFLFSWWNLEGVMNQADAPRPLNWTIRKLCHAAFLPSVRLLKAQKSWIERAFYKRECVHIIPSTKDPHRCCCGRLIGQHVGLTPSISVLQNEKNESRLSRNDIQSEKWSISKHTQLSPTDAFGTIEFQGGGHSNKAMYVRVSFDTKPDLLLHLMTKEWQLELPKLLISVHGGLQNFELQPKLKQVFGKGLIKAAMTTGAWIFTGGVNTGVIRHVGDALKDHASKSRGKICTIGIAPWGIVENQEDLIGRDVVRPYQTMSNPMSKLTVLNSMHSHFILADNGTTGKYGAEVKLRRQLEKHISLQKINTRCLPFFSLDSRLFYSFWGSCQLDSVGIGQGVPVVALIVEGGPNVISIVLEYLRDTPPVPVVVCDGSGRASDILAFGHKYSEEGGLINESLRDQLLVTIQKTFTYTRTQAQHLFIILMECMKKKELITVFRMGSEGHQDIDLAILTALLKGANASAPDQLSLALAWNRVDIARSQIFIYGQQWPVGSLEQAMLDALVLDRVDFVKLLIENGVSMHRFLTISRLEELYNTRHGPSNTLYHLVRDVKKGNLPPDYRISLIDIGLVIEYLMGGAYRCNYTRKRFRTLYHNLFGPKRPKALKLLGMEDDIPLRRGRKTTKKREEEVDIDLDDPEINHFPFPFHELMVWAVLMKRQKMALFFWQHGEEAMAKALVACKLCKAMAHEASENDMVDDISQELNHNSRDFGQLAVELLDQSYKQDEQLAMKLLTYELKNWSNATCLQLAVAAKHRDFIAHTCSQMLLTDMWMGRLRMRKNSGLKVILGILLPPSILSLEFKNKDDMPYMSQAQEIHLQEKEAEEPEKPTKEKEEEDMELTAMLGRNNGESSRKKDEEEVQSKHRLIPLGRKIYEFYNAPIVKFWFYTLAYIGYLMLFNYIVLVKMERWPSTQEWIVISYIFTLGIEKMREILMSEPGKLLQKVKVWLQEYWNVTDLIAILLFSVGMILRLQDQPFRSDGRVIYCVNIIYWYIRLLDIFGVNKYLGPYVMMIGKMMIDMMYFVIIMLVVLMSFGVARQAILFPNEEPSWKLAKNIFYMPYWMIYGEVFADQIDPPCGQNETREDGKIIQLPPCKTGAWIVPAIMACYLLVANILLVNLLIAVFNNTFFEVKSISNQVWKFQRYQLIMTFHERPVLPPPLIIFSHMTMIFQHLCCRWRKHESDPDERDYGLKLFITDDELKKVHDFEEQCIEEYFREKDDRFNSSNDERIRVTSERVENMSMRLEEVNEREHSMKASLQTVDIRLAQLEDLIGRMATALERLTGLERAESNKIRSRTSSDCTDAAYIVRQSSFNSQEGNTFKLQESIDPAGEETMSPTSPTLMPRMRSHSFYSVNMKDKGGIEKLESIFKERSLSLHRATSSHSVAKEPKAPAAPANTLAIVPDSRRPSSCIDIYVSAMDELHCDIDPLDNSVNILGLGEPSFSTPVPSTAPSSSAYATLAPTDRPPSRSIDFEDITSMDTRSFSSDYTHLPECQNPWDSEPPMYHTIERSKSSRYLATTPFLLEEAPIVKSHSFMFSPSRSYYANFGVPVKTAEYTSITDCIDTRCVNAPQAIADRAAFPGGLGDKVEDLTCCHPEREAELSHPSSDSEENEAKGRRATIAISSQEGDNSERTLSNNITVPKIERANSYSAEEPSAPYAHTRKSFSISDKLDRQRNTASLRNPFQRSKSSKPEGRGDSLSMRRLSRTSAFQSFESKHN
Chain of TRPV4 (Q9HBA0 whole entry): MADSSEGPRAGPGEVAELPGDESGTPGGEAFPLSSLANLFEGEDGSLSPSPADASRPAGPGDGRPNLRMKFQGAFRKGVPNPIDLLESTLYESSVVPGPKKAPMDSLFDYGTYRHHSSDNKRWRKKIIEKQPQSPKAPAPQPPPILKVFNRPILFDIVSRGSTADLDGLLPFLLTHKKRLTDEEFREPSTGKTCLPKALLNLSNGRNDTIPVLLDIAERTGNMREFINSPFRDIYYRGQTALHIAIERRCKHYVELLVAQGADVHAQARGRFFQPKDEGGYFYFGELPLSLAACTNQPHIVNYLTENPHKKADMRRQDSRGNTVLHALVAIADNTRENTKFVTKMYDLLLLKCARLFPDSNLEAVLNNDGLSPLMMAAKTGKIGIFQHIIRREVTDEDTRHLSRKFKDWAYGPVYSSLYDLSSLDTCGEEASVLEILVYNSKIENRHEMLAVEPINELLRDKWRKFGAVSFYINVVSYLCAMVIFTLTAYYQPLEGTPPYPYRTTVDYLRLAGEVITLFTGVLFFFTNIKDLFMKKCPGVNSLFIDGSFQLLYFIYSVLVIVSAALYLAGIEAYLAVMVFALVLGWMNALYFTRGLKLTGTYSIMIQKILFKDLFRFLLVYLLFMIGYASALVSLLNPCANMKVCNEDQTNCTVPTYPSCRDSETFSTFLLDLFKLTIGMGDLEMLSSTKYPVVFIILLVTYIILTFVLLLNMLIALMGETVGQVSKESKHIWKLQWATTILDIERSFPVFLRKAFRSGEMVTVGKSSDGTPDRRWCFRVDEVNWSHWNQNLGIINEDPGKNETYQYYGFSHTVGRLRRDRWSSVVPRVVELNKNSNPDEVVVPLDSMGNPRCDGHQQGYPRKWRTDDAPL
Chain of TRPM2 (O94759 whole entry): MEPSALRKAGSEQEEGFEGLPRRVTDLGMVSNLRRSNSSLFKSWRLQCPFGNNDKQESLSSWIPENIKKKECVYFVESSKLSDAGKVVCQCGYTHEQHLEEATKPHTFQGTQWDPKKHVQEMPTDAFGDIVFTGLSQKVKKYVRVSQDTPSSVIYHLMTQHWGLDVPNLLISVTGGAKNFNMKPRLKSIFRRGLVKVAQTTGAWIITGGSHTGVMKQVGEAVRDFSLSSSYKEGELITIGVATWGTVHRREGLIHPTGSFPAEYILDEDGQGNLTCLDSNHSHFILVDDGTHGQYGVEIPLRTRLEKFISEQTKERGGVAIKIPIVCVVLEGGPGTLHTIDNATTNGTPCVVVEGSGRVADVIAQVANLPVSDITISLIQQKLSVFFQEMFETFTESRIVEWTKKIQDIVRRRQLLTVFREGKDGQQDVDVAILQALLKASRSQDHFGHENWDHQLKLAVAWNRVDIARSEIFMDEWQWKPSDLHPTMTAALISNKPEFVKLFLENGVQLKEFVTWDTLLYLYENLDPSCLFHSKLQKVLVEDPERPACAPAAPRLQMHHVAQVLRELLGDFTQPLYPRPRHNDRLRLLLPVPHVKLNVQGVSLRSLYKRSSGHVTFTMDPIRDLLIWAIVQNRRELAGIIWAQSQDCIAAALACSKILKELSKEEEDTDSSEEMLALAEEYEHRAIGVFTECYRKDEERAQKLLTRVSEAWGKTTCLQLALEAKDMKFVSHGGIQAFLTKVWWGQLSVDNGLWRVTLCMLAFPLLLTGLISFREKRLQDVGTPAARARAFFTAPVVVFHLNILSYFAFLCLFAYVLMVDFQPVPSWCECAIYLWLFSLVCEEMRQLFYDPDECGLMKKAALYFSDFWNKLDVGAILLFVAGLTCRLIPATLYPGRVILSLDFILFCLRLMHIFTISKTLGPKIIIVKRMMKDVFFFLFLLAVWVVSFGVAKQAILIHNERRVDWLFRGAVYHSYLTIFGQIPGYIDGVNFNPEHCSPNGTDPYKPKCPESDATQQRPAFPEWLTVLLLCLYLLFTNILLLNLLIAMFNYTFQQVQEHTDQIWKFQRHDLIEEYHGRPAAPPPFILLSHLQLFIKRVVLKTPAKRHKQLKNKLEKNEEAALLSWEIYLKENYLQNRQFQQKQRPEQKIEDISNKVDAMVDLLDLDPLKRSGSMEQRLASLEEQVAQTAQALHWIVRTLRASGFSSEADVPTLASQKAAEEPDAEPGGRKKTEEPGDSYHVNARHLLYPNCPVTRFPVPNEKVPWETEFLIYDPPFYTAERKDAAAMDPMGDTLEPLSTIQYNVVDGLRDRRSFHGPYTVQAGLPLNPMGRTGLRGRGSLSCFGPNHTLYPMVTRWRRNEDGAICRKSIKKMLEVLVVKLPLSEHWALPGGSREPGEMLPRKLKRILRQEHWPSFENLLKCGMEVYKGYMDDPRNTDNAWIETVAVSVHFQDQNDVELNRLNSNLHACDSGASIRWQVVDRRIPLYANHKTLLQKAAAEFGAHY
Chain of endogenous TRPM3 in nIMR-32 cells (Q9HCF6 whole entry): as the sequence (Q9HCF6 whole entry, canonical isoform) above

O=C(O)Cc1ccccc1Nc1c(Cl)cccc1Cl [Dic, diclofenac]
effect on capsaicin-induced ileum relaxation (guinea pig ileum): no effects | effect on Men-induced Ca2+ response (TRPM8): failed to inhibit; also recorded: resistant | effect on Men-evoked hyperthermia (mouse): no effects | effect on constitutive spontaneously active TRPM3-S currents (human TRPM3-S): substantially inhibited; also recorded: significantly inhibited | effect on small basal currents evoked by ramp voltage commands [1]: did not affect | IC50 (TRPM2): > 100 µM | effect on H2O2-induced Ca2+ response (TRPM2; 100 μmol/L Dic, H2O2 1 mmol/L): failed to inhibit | Nif-evoked sustained Ca2+ response versus PregS response (human TRPM3-3): clearly resistant | reversibility of current inhibition after withdrawal ([2]; 10 and 30 μmol/L Dic, 30 μmol/L PregS): immediately reversed | effect on PregS-evoked inward and outward currents ([2]; 10 and 30 μmol/L Dic, 30 μmol/L PregS, whole-cell): inhibited | voltage dependence of inhibition ([2]; comparison between -80 mV and +80 mV): voltage‐independent | preference to inhibit COX-1 than COX-2 (human COX-1 / COX-2): 1.6 times | IC50 (TRPV4): > 100 µM | effect on GSK-induced Ca2+ response (TRPV4; 100 μmol/L Dic, GSK 3 nmol/L): failed to inhibit | IC50 (TRPC5): 170 µM | effect on Nif-induced TRPM3-dependent Ca2+ responses (human TRPM3 isoforms; 30 μmol/L Nif): significantly inhibited | effect on TRPC6-like channel activity (TRPC6-like channel): decreased

COc1ccc2c(c1)c(CC(=O)O)c(C)n2C(=O)c1ccc(Cl)cc1 [Ind, indomethacin]
preference to inhibit COX-1 than COX-2 (human COX-1 / COX-2): 25 times

pregnenolone sulfate [PregS]
agonist effect on intracellular Ca2+ concentration (human TRPM3 isoforms): induced elevation | agonist Ca2+ response in nIMR-32 cells [3]: evoked a Ca^2+ response

Cc1cccc(Nc2ccccc2C(=O)O)c1C [mefenamic acid]
IC50 (mouse TRPM3α2 (mTRPM3α2)): 6.6 µM

COC(=O)C1=C(C)NC(C)=C(C(=O)OC)C1c1ccccc1[N+](=O)[O-] [Nif, nifedipine]
agonist effect on intracellular Ca2+ concentration (human TRPM3 isoforms): induced Ca^2+ response
